Measured values reported in ChEMBL document CHEMBL4627266, “Design and biological evaluation of a novel type of potential multi-targeting antimicrobial sulfanilamide hybrids in combination of pyrimidine and azoles” (Bioorg Med Chem Lett, 2020).
In brackets after ≈: the same amount, converted by molar mass. Activity calls are given as the source filed them. The rule behind the calls is not given here.

Assays:
Staphylococcus aureus [1] = assay: Antibacterial activity against methicillin-resistant Staphylococcus aureus by two fold serial microbroth dilution method; assay type: functional
Outline: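 Two-fold serial microbroth dilution in microdilution plates, run per CLSI, with clinical antibacterial drugs as positive controls. The MRSA strain was a drug-resistant clinical isolate from infected patients. MIC (μg/mL) was read as the lowest concentration giving complete inhibition of visible bacterial growth.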

Staphylococcus aureus [2] = assay: Antibacterial activity against Staphylococcus aureus by two fold serial microbroth dilution method; assay type: functional
Outline: (§1)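 Two-fold serial dilution in microdilution plates (micro broth dilution) following CLSI. Panel includes clinical drug-resistant isolates and ATCC reference strains. Clinical drugs were run as positive controls.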

Staphylococcus aureus [3] = assay: Antibacterial activity against Staphylococcus aureus ATCC 25923 by two fold serial microbroth dilution method; assay type: functional; outline: as §1
Enterococcus faecalis [4] = assay: Antibacterial activity against Enterococcus faecalis by two fold serial microbroth dilution method; assay type: functional; outline: as §1
Klebsiella pneumoniae = assay: Antibacterial activity against Klebsiella pneumoniae by two fold serial microbroth dilution method; assay type: functional; outline: as §1
Escherichia coli [5] = assay: Antibacterial activity against Escherichia coli by two fold serial microbroth dilution method; assay type: functional; outline: as §1
Escherichia coli [6] = assay: Antibacterial activity against Escherichia coli ATCC 25922 by two fold serial microbroth dilution method; assay type: functional; outline: as §1
Pseudomonas aeruginosa [7] = assay: Antibacterial activity against Pseudomonas aeruginosa by two fold serial microbroth dilution method; assay type: functional; outline: as §1
Pseudomonas aeruginosa [8] = assay: Antibacterial activity against Pseudomonas aeruginosa ATCC 27853 by two fold serial microbroth dilution method; assay type: functional; outline: as §1
Acinetobacter baumannii = assay: Antibacterial activity against Acinetobacter baumannii by two fold serial microbroth dilution method; assay type: functional; outline: as §1
Candida albicans [9] = assay: Antifungal activity against Candida albicans by two fold serial microbroth dilution method; assay type: functional
Outline: (§2)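 Antifungal MIC by two-fold serial dilution following CLSI, with a clinical drug as positive control. Panel includes clinical drug-resistant fungal isolates.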

Candida tropicalis = assay: Antifungal activity against Candida tropicalis by two fold serial microbroth dilution method; assay type: functional; outline: as §2
Aspergillus fumigatus = assay: Antifungal activity against Aspergillus fumigatus by two fold serial microbroth dilution method; assay type: functional; outline: as §2
Staphylococcus aureus [10] = assay: Antibacterial activity against Staphylococcus aureus ATCC 29213 by two fold serial microbroth dilution method; assay type: functional; outline: as §1
Candida albicans [11] = assay: Antifungal activity against Candida albicans ATCC 90023 by two fold serial microbroth dilution method; assay type: functional; outline: as §2
[12] = Cytotoxicity against human A549 cells assessed as cell viability at 64 ug/ml incubated for 24 hrs by MTT assay relative to control; assay type: cell-based; details: read-out: Activity
Outline: (§3)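 A549 lung cancer cells and BEAS-2B normal lung epithelial cells were exposed to the compound at a range of concentrations up to 64 μg/mL for 24 h. Viability was read by colorimetric MTT cell proliferation assay. Doxorubicin at 0.5 µM served as positive control.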

[13] = Cytotoxicity against human BEAS2B cells assessed as cell viability at 64 ug/ml incubated for 24 hrs by MTT assay relative to control; assay type: cell-based; details: BEAS-2B cells, read-out: Activity; outline: as §3
Enterococcus faecalis [14] = assay: Antibacterial activity against Enterococcus faecalis measured after 16 passages by microbroth dilution method; assay type: functional, organism-based
Enterococcus faecalis [15] = assay: Bactericidal activity against Enterococcus faecalis assessed as log10 reduction in CFU at MIC to 6XMIC by time kill kinetics analysis; assay type: functional
Outline: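 E. faecalis was exposed to the compound at MIC and 6 × MIC. Viable counts (log CFU/mL) were followed over time.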

Enterococcus faecalis [16] = assay: Induction of cell membrane permeabilization in Enterococcus faecalis at 12XMIC measured after 60 mins by PI staining based fluorescence assay; assay type: organism-based
Outline: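 E. faecalis cells were treated with the compound at 12 × MIC in the presence of propidium iodide, which enters only compromised cells and fluoresces on binding dsDNA. Fluorescence at 617 nm was followed over time, to about 120 min.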

DNA [17] = assay: Binding affinity to Enterococcus faecalis DNA assessed as hyperchromic effect by UV-visible spectrophotometric method; assay type: nucleic-acid assay
DNA [18] = assay: Binding affinity to Enterococcus faecalis DNA assessed as decrease in maximum absorption of DNA-NR complex at 530 nm by neutral red dye based absorption spectral assay; assay type: nucleic-acid assay
Albumin = Albumin (Homo sapiens, UniProt P02768); assay: Binding affinity to HSA by UV-visible spectrophotometric method; assay type: ADME; details: isolated protein
Albumin, sequence (P02768 whole entry): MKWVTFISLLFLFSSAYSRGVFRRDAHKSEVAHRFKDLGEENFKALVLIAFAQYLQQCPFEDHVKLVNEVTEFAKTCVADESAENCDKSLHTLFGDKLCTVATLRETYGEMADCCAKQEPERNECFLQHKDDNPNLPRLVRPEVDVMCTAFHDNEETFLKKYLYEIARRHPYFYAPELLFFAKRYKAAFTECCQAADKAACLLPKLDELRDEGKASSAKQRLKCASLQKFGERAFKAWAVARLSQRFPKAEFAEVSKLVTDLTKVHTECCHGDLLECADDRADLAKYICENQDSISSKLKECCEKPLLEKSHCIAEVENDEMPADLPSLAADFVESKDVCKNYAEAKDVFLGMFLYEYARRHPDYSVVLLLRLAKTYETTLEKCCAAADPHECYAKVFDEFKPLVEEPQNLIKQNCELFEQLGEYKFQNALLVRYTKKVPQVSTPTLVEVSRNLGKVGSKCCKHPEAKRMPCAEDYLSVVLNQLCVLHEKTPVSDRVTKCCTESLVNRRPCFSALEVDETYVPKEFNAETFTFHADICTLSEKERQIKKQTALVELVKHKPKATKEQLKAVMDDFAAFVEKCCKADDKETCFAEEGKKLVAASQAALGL

DNA [19] = assay: Binding affinity to Enterococcus faecalis DNA assessed as blue shift by UV-visible spectrophotometric method; assay type: nucleic-acid assay
DNA [20] = assay: Binding affinity to Enterococcus faecalis DNA assessed as increase in absorption peak at 460 nm by neutral red dye based absorption spectral assay; assay type: nucleic-acid assay

Structure (SMILES)	MIC (Staphylococcus aureus [1]) [µg/mL]	MIC (Staphylococcus aureus [2]) [µg/mL]	MIC (Staphylococcus aureus [3]) [µg/mL]	MIC (Enterococcus faecalis [4]) [µg/mL]	MIC (Klebsiella pneumoniae) [µg/mL]	MIC (Escherichia coli [5]) [µg/mL]	MIC (Escherichia coli [6]) [µg/mL]	MIC (Pseudomonas aeruginosa [7]) [µg/mL]	MIC (Pseudomonas aeruginosa [8]) [µg/mL]	MIC (Acinetobacter baumannii) [µg/mL]	MIC (Candida albicans [9]) [µg/mL]	MIC (Candida tropicalis) [µg/mL]	MIC (Aspergillus fumigatus) [µg/mL]	MIC (Staphylococcus aureus [10]) [µg/mL]	also measured
Nc1ccc(S(=O)(=O)Nc2nccc(-n3ccc4cc([N+](=O)[O-])ccc43)n2)cc1	16 (≈ 39 µM)	32 (≈ 78 µM)	4 (≈ 9.75 µM)	8 (≈ 19.5 µM)	32 (≈ 78 µM)	8 (≈ 19.5 µM)	128 (≈ 312 µM)	16 (≈ 39 µM)	8 (≈ 19.5 µM)	128 (≈ 312 µM)	2 to 8 (≈ 4.87 to 19.5 µM)	2 to 8 (≈ 4.87 to 19.5 µM)	2 to 8 (≈ 4.87 to 19.5 µM)	64 (≈ 156 µM)	–
Nc1ccc(S(=O)(=O)Nc2nccc(-n3ccnc3)n2)cc1	32 (≈ 101 µM)	128 (≈ 405 µM)	256 (≈ 809 µM)	128 (≈ 405 µM)	256 (≈ 809 µM)	256 (≈ 809 µM)	256 (≈ 809 µM)	128 (≈ 405 µM)	256 (≈ 809 µM)	64 (≈ 202 µM)	–	–	–	128 (≈ 405 µM)	–
CCCc1nccn1-c1ccnc(NS(=O)(=O)c2ccc(N)cc2)n1	16 (≈ 44.6 µM)	8 (≈ 22.3 µM)	64 (≈ 179 µM)	64 (≈ 179 µM)	64 (≈ 179 µM)	16 (≈ 44.6 µM)	128 (≈ 357 µM)	128 (≈ 357 µM)	128 (≈ 357 µM)	32 (≈ 89.3 µM)	–	–	–	8 (≈ 22.3 µM)	MIC (Candida albicans [11]): 4 µg/mL (≈ 11.2 µM)
Cc1ccc2c(ccn2-c2ccnc(NS(=O)(=O)c3ccc(N)cc3)n2)c1	4 (≈ 10.5 µM)	16 (≈ 42.2 µM)	4 (≈ 10.5 µM)	8 (≈ 21.1 µM)	8 (≈ 21.1 µM)	8 (≈ 21.1 µM)	32 (≈ 84.3 µM)	4 (≈ 10.5 µM)	4 (≈ 10.5 µM)	64 (≈ 169 µM)	2 to 8 (≈ 5.27 to 21.1 µM)	2 to 8 (≈ 5.27 to 21.1 µM)	2 to 8 (≈ 5.27 to 21.1 µM)	16 (≈ 42.2 µM)	–
Nc1ccc(S(=O)(=O)Nc2nccc(-n3cncn3)n2)cc1	128 (≈ 403 µM)	512 (≈ 1610 µM)	256 (≈ 807 µM)	256 (≈ 807 µM)	32 (≈ 101 µM)	128 (≈ 403 µM)	256 (≈ 807 µM)	4 (≈ 12.6 µM)	32 (≈ 101 µM)	128 (≈ 403 µM)	8 (≈ 25.2 µM)	–	–	64 (≈ 202 µM)	–
Nc1ccc(S(=O)(=O)Nc2nccc(-n3ccc4ccccc43)n2)cc1	2 (≈ 5.47 µM)	32 (≈ 87.6 µM)	4 (≈ 10.9 µM)	1 (≈ 2.74 µM)	32 (≈ 87.6 µM)	32 (≈ 87.6 µM)	32 (≈ 87.6 µM)	8 (≈ 21.9 µM)	1 (≈ 2.74 µM)	–	2 to 8 (≈ 5.47 to 21.9 µM)	2 to 8 (≈ 5.47 to 21.9 µM)	2 to 8 (≈ 5.47 to 21.9 µM)	8 (≈ 21.9 µM)	viability at 24 h, 64 ug/ml [12]: 70%; viability at 24 h, 64 ug/ml [13]: 70%; Activity (Enterococcus faecalis [14]): Active; Activity (Enterococcus faecalis [15]): >3 log10CFU/ml; Activity (Enterococcus faecalis [16]): Active; Activity (DNA [17]): Active; Activity (DNA [18]): Active; Activity (Albumin): Active; Activity (DNA [19]): Active; Activity (DNA [20]): Active
CCn1cc(C(=O)O)c(=O)c2cc(F)c(N3CCNCC3)cc21 [NORFLOXACIN]	8 (≈ 25.1 µM)	0.5 (≈ 1.57 µM)	1 (≈ 3.13 µM)	4 (≈ 12.5 µM)	4 (≈ 12.5 µM)	16 (≈ 50.1 µM)	8 (≈ 25.1 µM)	2 (≈ 6.26 µM)	0.5 (≈ 1.57 µM)	8 (≈ 25.1 µM)	–	–	–	2 (≈ 6.26 µM)	Activity (Enterococcus faecalis [14]): inactive
